Values belong to the compound of their own block, whether it stands above or below them. Calls of active or inactive are those of the source. The calls are words filed in the database; no cut-off is given here.
Experiments:
MV4-11 [1] = experiment: Synergistic antiproliferative activity against human MV4-11 cells harboring FLT3-ITD mutant assessed as combination index at ED90 concentration incubated for 48 hrs in presence of JAKi-1 by CellTiter-Glo assay; format: functional
How it was run: (§1)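 Two drugs combined at a constant ratio based on each one's individual IC50. […] Cells seeded 2000–6000/well and treated the same day in triplicate for 48 h. Viability read by CellTiter-Glo. Synergy from dose-response data of the combination. Final DMSO 0.1%.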

MV4-11 [2] = experiment: Synergistic antiproliferative activity against human MV4-11 cells harboring FLT3-ITD mutant assessed as combination index at ED50 concentration incubated for 48 hrs in presence of JAKi-1 by CellTiter-Glo assay; format: functional; how it was run: as §1
[3] = Selectivity ratio of IC50 for antiproliferative activity against human linifanib-resistant MV4-11 cells harboring FLT3-ITD mutant to IC50 for antiproliferative activity against human MV4-11 cells harboring FLT3-ITD mutant; format: functional
How it was run: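 Linifanib-resistant MV4-11 (MV4-11-R) and parental MV4-11 (MV4-11-P) cells, 2000–6000 cells/well, dosed on the seeding day in triplicate for 48 h, with final DMSO 0.1%. Viability was read by CellTiter-Glo luminescence. IC50 for each line came from dose-response curves, and the ratio is the resistant-line IC50 divided by the parental IC50.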

[4] = test system: Receptor-type tyrosine-protein kinase FLT3 (Homo sapiens), P36888 [UNDEFINED MUTATION]; settings: MV4-11, dose 5.0 nM, time 24.0 hrs
MV4-11 [5] = experiment: Down regulation of JAK2 protein expression level in human MV4-11 cells harboring FLT3-ITD mutant at 5 nM after 24 hrs by Western blot analysis; format: functional, cell-based
[6] = test system: Receptor-type tyrosine-protein kinase FLT3 (Homo sapiens), P36888 [UNDEFINED MUTATION]; experiment: Inhibition of FLT3-ITD mutant in human MV4-11 cells assessed as reduction in phosphorylated FLT3 protein expression up to 1000 nM incubated for 3 hrs by Western blot analysis; format: cell-based
MV4-11 [7] = experiment: Down regulation of JAK2 protein expression level in human MV4-11 cells harboring FLT3-ITD mutant at 18 nM after 24 hrs by Western blot analysis; format: functional, cell-based
[8] = Toxicity in BALB/c nude mouse xenografted with human MV4-11 cells harboring FLT-3 ITD mutant assessed as change in body weight at 25 to 100 mg/kg, po administered daily for 21 days; format: organism-based; settings: in vivo, 504 h, dose 25-100 mg/kg, time 21 day

Sequence of Receptor-type tyrosine-protein kinase FLT3 (Homo sapiens), P36888 [UNDEFINED MUTATION] (P36888 whole entry, looked up, change not shown): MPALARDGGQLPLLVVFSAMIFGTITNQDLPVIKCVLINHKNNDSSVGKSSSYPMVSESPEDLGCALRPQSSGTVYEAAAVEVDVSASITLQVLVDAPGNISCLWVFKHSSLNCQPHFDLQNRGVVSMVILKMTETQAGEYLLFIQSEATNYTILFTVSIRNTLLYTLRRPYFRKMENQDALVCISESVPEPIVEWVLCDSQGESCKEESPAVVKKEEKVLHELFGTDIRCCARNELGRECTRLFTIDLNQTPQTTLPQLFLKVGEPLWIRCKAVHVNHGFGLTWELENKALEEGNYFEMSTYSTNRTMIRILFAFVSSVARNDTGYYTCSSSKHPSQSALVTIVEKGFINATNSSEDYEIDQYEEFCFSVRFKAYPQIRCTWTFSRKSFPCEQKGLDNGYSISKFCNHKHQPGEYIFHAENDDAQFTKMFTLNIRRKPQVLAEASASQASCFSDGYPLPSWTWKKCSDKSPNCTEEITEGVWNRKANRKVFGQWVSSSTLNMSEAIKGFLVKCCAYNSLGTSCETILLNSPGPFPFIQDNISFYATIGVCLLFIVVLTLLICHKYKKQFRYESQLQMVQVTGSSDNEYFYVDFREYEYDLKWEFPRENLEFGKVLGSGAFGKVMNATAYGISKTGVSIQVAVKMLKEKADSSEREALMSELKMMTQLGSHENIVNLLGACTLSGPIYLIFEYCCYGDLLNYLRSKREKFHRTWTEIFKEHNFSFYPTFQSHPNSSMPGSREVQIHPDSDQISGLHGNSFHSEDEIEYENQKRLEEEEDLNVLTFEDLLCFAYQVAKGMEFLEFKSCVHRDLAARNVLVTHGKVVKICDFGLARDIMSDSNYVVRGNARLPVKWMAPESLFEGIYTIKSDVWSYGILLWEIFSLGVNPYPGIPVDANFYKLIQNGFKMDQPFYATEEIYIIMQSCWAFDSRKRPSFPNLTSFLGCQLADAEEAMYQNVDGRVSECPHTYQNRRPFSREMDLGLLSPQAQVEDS

SMILES: Cc1ccc(F)c(NC(=O)Nc2ccc(-c3cccc4[nH]nc(N)c34)cc2)c1 [LINIFANIB]
CI (MV4-11 [1]): 0.8
CI (MV4-11 [2]): 0.73
Ratio IC50 [3]: 127
inhibition [4]: Active
Activity (MV4-11 [5]): inactive

SMILES: Cc1cc(Nc2cc(N3CCN(C)CC3)nc(Sc3ccc(NC(=O)C4CC4)cc3)n2)n[nH]1
Activity (MV4-11 [7]): inactive

SMILES: C1=C/COCc2cc(ccc2OCCN2CCCC2)Nc2nccc(n2)-c2cccc(c2)COC/1 [PACRITINIB]
Activity [8]: Non-Toxic

Further lines, with some results ahead:

inhibition [6]: inactive
SMILES: CC(C)(C)c1nc2c3ccc(F)cc3c3c(=O)[nH]ccc3c2[nH]1

inhibition [4]: Active
SMILES: CCN(CC)CCNC(=O)c1c(C)[nH]c(/C=C2\C(=O)Nc3ccc(F)cc32)c1C
Activity (MV4-11 [5]): inactive
